# Test results reported in ChEMBL document CHEMBL1961794, “Regulation of circadian behaviour and metabolism by synthetic REV-ERB agonists” (Nature, 2012).
# The source made the active and inactive calls. No cut-off for these calls is given here.
# What was measured:
# [1] = biological target: Nuclear receptor subfamily 2 group F member 6 (Homo sapiens) (UniProt P10588); assay: Effect on EAR2(NR2F6) dependent reporter activity in HEK293 cells at 20 uM; assay type: cell-based
# Method in brief: (§1)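 Specificity panel covering all 48 human nuclear receptors. HEK293 cells cotransfected with Gal4 DNA-binding domain–nuclear receptor fusions and a luciferase reporter. Compound tested at a single 20 μM concentration. Mean ± s.e.m., n=3.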
# [2] = Plasma concentration after 4 hours at 10mg/kg ip dose (10mg/ml suspension in 10%DMSO/10%Tween80); assay type: ADME, organism-based; details: mouse, read-out: Conc_plasma
# Method in brief: (§2)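 Mice received a single 10 mg/kg i.p. dose as a 10 mg/ml suspension in DMSO/Tween80/water (10/10/80). Plasma was sampled at 1, 2, 4 and 8 h post-injection and drug concentration reported in μM. Mean ± s.e.m., n=3.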
# [3] = biological target: Steroid hormone receptor ERR2 (Homo sapiens) (UniProt O95718); assay: Effect on ERR2(NR3B2) dependent reporter activity in HEK293 cells at 20 uM; assay type: cell-based; method in brief: as §1
# [4] = biological target: Steroidogenic factor 1 (Homo sapiens) (UniProt Q13285); assay: Effect on SF1(NR5A1) dependent reporter activity in HEK293 cells at 20 uM; assay type: cell-based; method in brief: as §1
# [5] = biological target: Mineralocorticoid receptor (Homo sapiens) (UniProt P08235); assay: Effect on MCR(NR3C2) dependent reporter activity in HEK293 cells at 20 uM; assay type: cell-based; method in brief: as §1
# Mus musculus [6] = assay: Decreased expression of REV-ERB responsive gene Srebf1 in mouse liver after 6 days at 100 mg/kg; assay type: functional, organism-based; design: dose 100 mg/kg
# [7] = biological target: Photoreceptor-specific nuclear receptor (Homo sapiens) (UniProt Q9Y5X4); assay: Effect on PNR(NR2E3) dependent reporter activity in HEK293 cells at 20 uM; assay type: cell-based; method in brief: as §1
# [8] = biological target: Peroxisome proliferator-activated receptor gamma (Homo sapiens) (UniProt P37231); assay: Effect on PPARG(NR1C3) dependent reporter activity in HEK293 cells at 20 uM; assay type: cell-based; method in brief: as §1
# [9] = biological target: Nuclear receptor subfamily 4 group A member 2 (Homo sapiens) (UniProt P43354); assay: Effect on NURR1(NR4A2) dependent reporter activity in HEK293 cells at 20 uM; assay type: cell-based; method in brief: as §1
# [10] = biological target: Nuclear receptor subfamily 2 group C member 1 (Homo sapiens) (UniProt P13056); assay: Effect on TR2(NR2C1) dependent reporter activity in HEK293 cells at 20 uM; assay type: cell-based
# Method in brief: (§3)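 Cotransfection assay in HEK293 cells with Gal4 DNA-binding domain–nuclear receptor fusions, covering a panel of all 48 human nuclear receptors. Compounds were tested at 20 μM, with reporter luciferase as the read-out. Mean ± s.e.m., n=3.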
# [11] = biological target: Androgen receptor (Homo sapiens) (UniProt P10275); assay: Effect on AR(NR3C4) dependent reporter activity in HEK293 cells at 20 uM; assay type: cell-based; method in brief: as §1
# [12] = biological target: Nuclear receptor subfamily 2 group C member 2 (Homo sapiens) (UniProt P49116); assay: Effect on TR4(NR2C2) dependent reporter activity in HEK293 cells at 20 uM; assay type: cell-based; method in brief: as §3
# [13] = biological target: Retinoic acid receptor RXR-alpha (Homo sapiens) (UniProt P19793); assay: Effect on RXRA(NR2B1) dependent reporter activity in HEK293 cells at 20 uM; assay type: cell-based; method in brief: as §1
# [14] = Plasma concentration after 8 hours at 10mg/kg ip dose (10mg/ml suspension in 10%DMSO/10%Tween80); assay type: ADME, organism-based; details: mouse, read-out: Conc_plasma; method in brief: as §2
# [15] = biological target: Vitamin D3 receptor (Homo sapiens) (UniProt P11473); assay: Effect on VDR(NR1I1) dependent reporter activity in HEK293 cells at 20 uM; assay type: cell-based; method in brief: as §3
# [16] = biological target: Oxysterols receptor LXR-alpha (Homo sapiens) (UniProt Q13133); assay: Effect on LXRA(NR1H3) dependent reporter activity in HEK293 cells at 20 uM; assay type: cell-based; method in brief: as §1
# [17] = biological target: COUP transcription factor 1 (Homo sapiens) (UniProt P10589); assay: Effect on TFCOUP1(NR2F1) dependent reporter activity in HEK293 cells at 20 uM; assay type: cell-based; method in brief: as §3
# [18] = biological target: Glucocorticoid receptor (Homo sapiens) (UniProt P04150); assay: Effect on GCR(NR3C1) dependent reporter activity in HEK293 cells at 20 uM; assay type: cell-based; method in brief: as §1
# Mus musculus [19] = assay: Decreased expression of REV-ERB responsive gene Cyp7a1 in mouse liver after 6 days at 100 mg/kg; assay type: functional, organism-based; design: dose 100 mg/kg
# [20] = biological target: Bile acid receptor (Homo sapiens) (UniProt Q96RI1); assay: Effect on BAR(NR1H4) dependent reporter activity in HEK293 cells at 20 uM; assay type: cell-based; method in brief: as §1
# [21] = biological target: Nuclear receptor subfamily 4immunitygroup A member 1 (Homo sapiens) (UniProt P22736); assay: Effect on GFRP1(NR4A1) dependent reporter activity in HEK293 cells at 20 uM; assay type: cell-based; method in brief: as §1
# [22] = biological target: Nuclear receptor ROR-beta (Homo sapiens) (UniProt Q92753); assay: Effect on RORB(NR1F2) dependent reporter activity in HEK293 cells at 20 uM
# [23] = biological target: Steroid hormone receptor ERR1 (Homo sapiens) (UniProt P11474); assay: Effect on ERR1(NR3B1) dependent reporter activity in HEK293 cells at 20 uM; assay type: cell-based; method in brief: as §1
# [24] = biological target: Retinoic acid receptor gamma (Homo sapiens) (UniProt P13631); assay: Effect on RARG(NR1B3) dependent reporter activity in HEK293 cells at 20 uM; assay type: cell-based; method in brief: as §1
# [25] = Brain concentration after 8 hours at 10mg/kg ip dose (10mg/ml suspension in 10%DMSO/10%Tween80); assay type: ADME, organism-based; details: mouse
# Method in brief: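 Mice given a single 10mg/kg i.p. dose as a 10mg/ml suspension in 10/10/80 DMSO/Tween80/water. Brain levels (μM) measured at 2h and 8h post injection, with plasma sampled at 1, 2, 4 and 8h. Mean ± s.e.m., n=3.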
# [26] = biological target: Progesterone receptor (Homo sapiens) (UniProt P06401); assay: Effect on PGR(NR3C3) dependent reporter activity in HEK293 cells at 20 uM; assay type: cell-based; method in brief: as §1
# [27] = biological target: Retinoic acid receptor beta (Homo sapiens) (UniProt P10826); assay: Effect on RARB(NR1B2) dependent reporter activity in HEK293 cells at 20 uM; assay type: cell-based; method in brief: as §1
# Mus musculus [28] = assay: Decreased expression of REV-ERB responsive gene Serpine1 in mouse liver after 6 days at 100 mg/kg; assay type: functional, organism-based; design: dose 100 mg/kg
# [29] = biological target: Nuclear receptor ROR-gamma (Homo sapiens) (UniProt P51449); assay: Effect on RORG(NR1F3) dependent reporter activity in HEK293 cells at 20 uM; assay type: cell-based; method in brief: as §1
# [30] = biological target: Nuclear receptor subfamily 2 group E member 1 (Homo sapiens) (UniProt Q9Y466); assay: Effect on TLX(NR2E1) dependent reporter activity in HEK293 cells at 20 uM; assay type: cell-based; method in brief: as §3
# [31] = biological target: Estrogen receptor beta (Homo sapiens) (UniProt Q92731); assay: Effect on ESR2(NR3A2) dependent reporter activity in HEK293 cells at 20 uM; assay type: cell-based; method in brief: as §1
# [32] = biological target: Nuclear receptor subfamily 5 group A member 2 (Homo sapiens) (UniProt O00482); assay: Effect on CPF(NR5A2) dependent reporter activity in HEK293 cells at 20 uM; assay type: cell-based; method in brief: as §1
# Nuclear receptor subfamily 5 group A member 2 (Homo sapiens), sequence (O00482 whole entry): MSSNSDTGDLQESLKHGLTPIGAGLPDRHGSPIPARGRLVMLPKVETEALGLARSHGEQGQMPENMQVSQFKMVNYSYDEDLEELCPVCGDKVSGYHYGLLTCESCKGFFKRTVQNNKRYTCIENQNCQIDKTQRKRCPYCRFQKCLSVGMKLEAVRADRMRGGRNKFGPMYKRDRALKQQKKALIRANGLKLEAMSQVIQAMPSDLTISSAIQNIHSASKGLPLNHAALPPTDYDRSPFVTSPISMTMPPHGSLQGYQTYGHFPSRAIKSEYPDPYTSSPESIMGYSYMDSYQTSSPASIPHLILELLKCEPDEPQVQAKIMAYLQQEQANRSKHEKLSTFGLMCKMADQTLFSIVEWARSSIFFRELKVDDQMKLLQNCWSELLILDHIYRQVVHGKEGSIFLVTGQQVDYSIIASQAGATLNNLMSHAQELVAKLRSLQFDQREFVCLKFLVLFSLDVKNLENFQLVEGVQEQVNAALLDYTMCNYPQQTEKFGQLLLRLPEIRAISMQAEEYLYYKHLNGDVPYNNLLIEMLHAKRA
# Nuclear receptor ROR-beta (Homo sapiens), sequence (Q92753 whole entry, looked up): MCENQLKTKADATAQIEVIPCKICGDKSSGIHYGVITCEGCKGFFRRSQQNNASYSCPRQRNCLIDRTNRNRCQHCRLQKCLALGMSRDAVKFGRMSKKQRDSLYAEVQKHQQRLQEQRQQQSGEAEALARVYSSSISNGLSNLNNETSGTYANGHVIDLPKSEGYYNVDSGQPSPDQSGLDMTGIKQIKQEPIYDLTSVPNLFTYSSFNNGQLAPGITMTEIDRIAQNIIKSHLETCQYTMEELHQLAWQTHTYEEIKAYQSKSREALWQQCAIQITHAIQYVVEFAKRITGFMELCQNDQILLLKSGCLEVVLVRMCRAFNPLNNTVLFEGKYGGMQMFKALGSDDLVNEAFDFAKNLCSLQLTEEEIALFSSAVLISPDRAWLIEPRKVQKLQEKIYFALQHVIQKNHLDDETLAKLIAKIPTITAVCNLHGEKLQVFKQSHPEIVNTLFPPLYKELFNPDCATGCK
# Retinoic acid receptor gamma (Homo sapiens), sequence (P13631 whole entry): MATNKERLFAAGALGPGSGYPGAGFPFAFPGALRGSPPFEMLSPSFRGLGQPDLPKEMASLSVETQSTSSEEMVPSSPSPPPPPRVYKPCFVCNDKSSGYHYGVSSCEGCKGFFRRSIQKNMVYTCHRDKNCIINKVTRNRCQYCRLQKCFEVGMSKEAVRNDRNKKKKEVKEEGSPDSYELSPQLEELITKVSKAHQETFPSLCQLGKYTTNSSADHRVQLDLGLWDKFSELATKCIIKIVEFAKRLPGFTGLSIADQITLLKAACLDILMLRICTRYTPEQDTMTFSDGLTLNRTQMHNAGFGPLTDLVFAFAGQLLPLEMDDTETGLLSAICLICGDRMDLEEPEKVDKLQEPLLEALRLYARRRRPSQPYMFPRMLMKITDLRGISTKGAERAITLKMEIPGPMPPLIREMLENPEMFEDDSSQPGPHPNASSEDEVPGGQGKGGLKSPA
# Steroid hormone receptor ERR2 (Homo sapiens), sequence (O95718 whole entry): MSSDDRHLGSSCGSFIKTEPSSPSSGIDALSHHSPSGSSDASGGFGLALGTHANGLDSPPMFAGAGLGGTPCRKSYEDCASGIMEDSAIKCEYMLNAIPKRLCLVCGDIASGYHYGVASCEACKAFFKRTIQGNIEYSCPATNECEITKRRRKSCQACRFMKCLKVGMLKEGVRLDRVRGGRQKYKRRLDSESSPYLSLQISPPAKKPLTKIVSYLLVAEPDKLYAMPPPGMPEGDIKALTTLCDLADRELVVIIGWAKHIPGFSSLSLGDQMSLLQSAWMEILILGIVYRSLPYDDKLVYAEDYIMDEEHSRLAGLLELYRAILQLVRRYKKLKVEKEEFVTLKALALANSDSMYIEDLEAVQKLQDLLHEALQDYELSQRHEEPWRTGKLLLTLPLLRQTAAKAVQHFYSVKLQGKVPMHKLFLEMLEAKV
# Nuclear receptor subfamily 2 group C member 2 (Homo sapiens), sequence (P49116 whole entry): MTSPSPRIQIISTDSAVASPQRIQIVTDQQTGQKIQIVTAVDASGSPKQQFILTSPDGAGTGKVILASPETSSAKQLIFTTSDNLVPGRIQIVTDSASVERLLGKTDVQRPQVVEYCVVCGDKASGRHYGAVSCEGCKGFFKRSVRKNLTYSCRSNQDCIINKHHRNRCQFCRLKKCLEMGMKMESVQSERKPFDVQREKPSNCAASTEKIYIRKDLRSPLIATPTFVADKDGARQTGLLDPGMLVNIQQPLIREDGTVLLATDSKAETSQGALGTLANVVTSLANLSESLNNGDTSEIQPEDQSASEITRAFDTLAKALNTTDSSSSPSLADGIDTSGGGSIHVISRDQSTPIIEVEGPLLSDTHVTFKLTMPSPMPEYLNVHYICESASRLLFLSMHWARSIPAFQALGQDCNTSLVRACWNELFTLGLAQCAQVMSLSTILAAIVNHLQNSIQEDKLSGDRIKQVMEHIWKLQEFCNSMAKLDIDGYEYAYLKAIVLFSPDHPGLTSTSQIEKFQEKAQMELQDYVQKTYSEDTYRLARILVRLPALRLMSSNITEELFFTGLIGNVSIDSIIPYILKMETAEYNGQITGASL
# Oxysterols receptor LXR-alpha (Homo sapiens), sequence (Q13133 whole entry): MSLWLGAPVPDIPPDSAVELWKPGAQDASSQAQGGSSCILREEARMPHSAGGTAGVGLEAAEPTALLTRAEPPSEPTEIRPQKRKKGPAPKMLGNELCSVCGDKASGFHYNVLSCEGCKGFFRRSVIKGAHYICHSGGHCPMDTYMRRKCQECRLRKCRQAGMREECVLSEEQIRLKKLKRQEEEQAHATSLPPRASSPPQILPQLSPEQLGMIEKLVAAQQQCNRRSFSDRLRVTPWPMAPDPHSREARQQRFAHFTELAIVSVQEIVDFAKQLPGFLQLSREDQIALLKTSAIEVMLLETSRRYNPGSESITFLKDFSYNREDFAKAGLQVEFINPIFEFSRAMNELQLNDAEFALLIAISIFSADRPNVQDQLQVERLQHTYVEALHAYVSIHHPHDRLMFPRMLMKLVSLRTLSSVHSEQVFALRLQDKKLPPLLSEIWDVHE
# Photoreceptor-specific nuclear receptor (Homo sapiens), sequence (Q9Y5X4 whole entry): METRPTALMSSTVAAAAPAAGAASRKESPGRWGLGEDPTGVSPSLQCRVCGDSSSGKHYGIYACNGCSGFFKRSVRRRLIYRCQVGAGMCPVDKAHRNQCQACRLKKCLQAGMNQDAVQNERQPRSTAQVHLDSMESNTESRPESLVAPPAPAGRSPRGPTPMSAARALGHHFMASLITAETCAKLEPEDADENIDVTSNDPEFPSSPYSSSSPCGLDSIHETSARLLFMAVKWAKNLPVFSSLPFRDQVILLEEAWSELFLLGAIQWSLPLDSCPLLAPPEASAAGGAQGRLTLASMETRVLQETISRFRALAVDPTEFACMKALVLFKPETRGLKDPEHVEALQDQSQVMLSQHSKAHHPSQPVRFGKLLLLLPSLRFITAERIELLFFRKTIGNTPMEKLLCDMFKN
# Mineralocorticoid receptor (Homo sapiens), sequence (P08235 whole entry): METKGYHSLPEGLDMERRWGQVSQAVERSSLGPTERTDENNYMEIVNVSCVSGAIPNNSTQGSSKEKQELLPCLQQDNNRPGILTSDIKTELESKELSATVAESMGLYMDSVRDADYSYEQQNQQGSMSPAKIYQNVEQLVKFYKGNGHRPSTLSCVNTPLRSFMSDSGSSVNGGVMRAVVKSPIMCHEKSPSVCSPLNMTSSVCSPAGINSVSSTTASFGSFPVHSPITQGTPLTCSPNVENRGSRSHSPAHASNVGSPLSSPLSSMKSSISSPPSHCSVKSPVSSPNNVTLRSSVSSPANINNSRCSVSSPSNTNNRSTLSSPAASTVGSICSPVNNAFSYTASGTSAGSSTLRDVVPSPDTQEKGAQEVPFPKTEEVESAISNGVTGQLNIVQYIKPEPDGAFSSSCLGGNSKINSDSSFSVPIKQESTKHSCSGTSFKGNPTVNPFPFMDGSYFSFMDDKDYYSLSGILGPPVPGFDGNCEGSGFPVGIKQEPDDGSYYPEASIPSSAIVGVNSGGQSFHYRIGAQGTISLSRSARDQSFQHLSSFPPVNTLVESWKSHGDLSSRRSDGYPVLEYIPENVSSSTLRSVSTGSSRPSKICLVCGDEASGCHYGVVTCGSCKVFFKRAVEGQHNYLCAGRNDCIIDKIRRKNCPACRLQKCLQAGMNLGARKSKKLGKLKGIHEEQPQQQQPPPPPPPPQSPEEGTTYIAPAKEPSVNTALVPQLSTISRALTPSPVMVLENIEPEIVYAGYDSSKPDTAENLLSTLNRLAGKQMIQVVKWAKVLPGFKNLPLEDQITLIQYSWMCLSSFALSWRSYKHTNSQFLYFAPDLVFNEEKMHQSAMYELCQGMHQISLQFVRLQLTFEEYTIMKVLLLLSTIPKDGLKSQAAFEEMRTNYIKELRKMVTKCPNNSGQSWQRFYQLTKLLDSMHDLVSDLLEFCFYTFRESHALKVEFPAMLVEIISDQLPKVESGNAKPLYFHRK
# Nuclear receptor subfamily 4 group A member 2 (Homo sapiens), sequence (P43354 whole entry): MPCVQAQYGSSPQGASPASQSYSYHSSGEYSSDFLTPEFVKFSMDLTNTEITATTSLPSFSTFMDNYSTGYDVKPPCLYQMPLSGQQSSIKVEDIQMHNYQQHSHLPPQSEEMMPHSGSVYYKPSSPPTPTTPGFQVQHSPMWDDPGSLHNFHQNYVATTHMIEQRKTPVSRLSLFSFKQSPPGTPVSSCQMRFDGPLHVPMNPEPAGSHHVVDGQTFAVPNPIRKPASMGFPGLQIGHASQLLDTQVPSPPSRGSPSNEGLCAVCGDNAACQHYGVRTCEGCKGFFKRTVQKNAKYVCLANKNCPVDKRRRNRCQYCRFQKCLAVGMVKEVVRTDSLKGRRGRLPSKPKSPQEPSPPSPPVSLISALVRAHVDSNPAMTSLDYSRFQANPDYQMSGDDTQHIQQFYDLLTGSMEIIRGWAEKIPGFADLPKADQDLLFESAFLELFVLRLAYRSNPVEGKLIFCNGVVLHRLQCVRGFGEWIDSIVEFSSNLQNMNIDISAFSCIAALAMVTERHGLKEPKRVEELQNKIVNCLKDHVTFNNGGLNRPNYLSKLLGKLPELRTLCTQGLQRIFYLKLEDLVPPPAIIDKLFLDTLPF
SMILES,inhibition [1],concentration at 4 h [2],inhibition [3],inhibition [4],inhibition [5],Reduced_Srebf1_gene_exp (Mus musculus [6]),inhibition [7],inhibition [8],inhibition [9],inhibition [10],inhibition [11],inhibition [12],inhibition [13],concentration at 8 h [14],inhibition [15],inhibition [16],inhibition [17],inhibition [18],Reduced_Cyp7a1_gene_exp (Mus musculus [19]),inhibition [20],other results
CCOC(=O)N1CCC(CN(Cc2ccc(Cl)cc2)Cc2ccc([N+](=O)[O-])s2)C1 (centres undefined) [SR9009],inactive,220 nM,inactive,inactive,inactive,Active,inactive,inactive,inactive,inactive,inactive,inactive,inactive,130 nM,inactive,inactive,inactive,inactive,Active,inactive,"inhibition [21]: inactive; inhibition [22]: inactive; inhibition [23]: inactive; inhibition [24]: inactive; concentration at 8 h ([25]; brain, read-out: Conc_brain): 110 nM; inhibition [26]: inactive; inhibition [27]: inactive; Reduced_Serpine1_gene_exp (Mus musculus [28]): Active; inhibition [29]: inactive; inhibition [30]: inactive; inhibition [31]: inactive; inhibition [32]: inactive"
CCCCCNC(=O)N1CCC(CN(Cc2ccc(Cl)cc2)Cc2ccc([N+](=O)[O-])s2)C1 (centres undefined) [SR9011],inactive,110 nM,inactive,inactive,inactive,Active,inactive,inactive,inactive,inactive,inactive,inactive,inactive,10 nM,inactive,inactive,inactive,inactive,Active,inactive,"inhibition [21]: inactive; inhibition [22]: inactive; inhibition [23]: inactive; inhibition [24]: inactive; Conc_brain ([25]; in vivo, 8 h): Not Detected; inhibition [26]: inactive; inhibition [27]: inactive; Reduced_Serpine1_gene_exp (Mus musculus [28]): Active; inhibition [29]: inactive; inhibition [30]: inactive; inhibition [31]: inactive; inhibition [32]: inactive"
